From ChEMBL document CHEMBL1772996, “Bioactive constituents from the roots of Panax japonicus var. major and development of a LC-MS/MS method for distinguishing between natural and artifactual compounds” (J Nat Prod, 2011)
The source made the active and inactive calls. The rule behind the calls is not given here.

Assays:
[1] = system: Neutrophil; assay: Inhibition of fMLP/CB-stimulated superoxide anion generation in human neutrophils; assay type: functional, cell-based
Outline: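 Isolated human neutrophils (dextran sedimentation, Ficoll Hypaque, hypotonic lysis; >98% viable) with 0.5 mg/mL ferricytochrome c and 1 mM Ca2+, 37 °C 2 min, compound 5 min; CB 1 μg/mL 3 min, then 100 nM FMLP 10 min; SOD-inhibitable cytochrome c reduction followed continuously at 550 nm with stirring; mean ± S.E.M., n = 3–4; top concentration 30 μM.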

[2] = system: Neutrophil; assay: Inhibition of fMLP/CB-activated human neutrophil degranulation assessed as inhibition of elastase release at 30 uM using MeO-Suc-Ala-Ala-Pro-Val-p-nitroanilide as a substrate after 5 mins relative to control; assay type: functional
Outline: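 Isolated human neutrophils (dextran sedimentation, Ficoll Hypaque, hypotonic erythrocyte lysis; >98% viable by trypan blue) at 5×10^5/mL in Ca2+-free HBSS pH 7.4 with 100 μM MeO-Suc-Ala-Ala-Pro-Val-p-nitroanilide. Equilibrated 37 °C 2 min, compound 5 min, then activated with 100 nM fMLP plus 0.5 μg/mL CB. A405 monitored continuously. Expressed as % of initial elastase release rate in drug-free fMLP/CB control; mean ± S.E.M., n = 3–4.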

[3] = system: KB; assay: Cytotoxicity against human KB cells assessed as growth inhibition after 3 days by sulforhodamine B assay; assay type: functional
[4] = system: DU-145; assay: Cytotoxicity against human DU145 cells assessed as growth inhibition after 3 days by sulforhodamine B assay; assay type: functional
[5] = system: A549; assay: Cytotoxicity against human A549 cells assessed as growth inhibition after 3 days by sulforhodamine B assay; assay type: functional, cell-based
[6] = system: HCT-8; assay: Cytotoxicity against human HCT8 cells assessed as growth inhibition after 3 days by sulforhodamine B assay; assay type: functional, cell-based
[7] = system: Neutrophil; assay: Inhibition of fMLP/CB-activated human neutrophil degranulation assessed as inhibition of elastase release using MeO-Suc-Ala-Ala-Pro-Val-p-nitroanilide as a substrate after 5 mins; assay type: functional, cell-based
Outline: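 Neutrophils from dextran sedimentation, Ficoll Hypaque centrifugation and hypotonic erythrocyte lysis (>98% viable by trypan blue), held in Ca2+-free HBSS pH 7.4 at 4 °C; 5×10^5/mL cells with 100 μM substrate equilibrated 37 °C 2 min, compound 5 min, then 100 nM FMLP plus 0.5 μg/mL CB; A405 monitored continuously; expressed as % of initial rate in drug-free activated control; mean ± S.E.M., n = 3–4; top concentration 30 μM.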

[8] = Inhibition of yeast alpha-glucosidase assessed as p-nitrophenol release after 20 mins by microplate spectrophotometer; set-up: species or system Saccharomyces cerevisiae
[9] = system: Neutrophil; assay: Inhibition of fMLP/CB-stimulated superoxide anion generation in human neutrophils at 30 uM relative to control; assay type: functional
Outline: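 Neutrophils isolated by dextran sedimentation, Ficoll Hypaque and hypotonic lysis, kept in Ca2+-free HBSS pH 7.4 at 4 °C. Given 0.5 mg/mL ferricytochrome c and 1 mM Ca2+, equilibrated 37 °C 2 min, compound 5 min. CB 1 μg/mL for 3 min, then 100 nM fMLP for 10 min. SOD-inhibitable ferricytochrome c reduction followed at 550 nm with stirring; mean ± S.E.M., n = 3–4.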

[10] = system: Neutrophil; assay: Inhibition of superoxide anion generation in human neutrophils in response to fMLP/CB

Structure (SMILES): CCCCOC(=O)[C@H]1O[C@@H](O[C@H]2CC[C@]3(C)[C@H]4CC=C5[C@@H]6CC(C)(C)CC[C@]6(C(=O)O[C@@H]6O[C@H](CO)[C@@H](O)[C@H](O)[C@H]6O)CC[C@@]5(C)[C@]4(C)CC[C@H]3C2(C)C)[C@H](O[C@@H]2OC[C@@H](O)[C@H](O)[C@H]2O)[C@@H](O)[C@@H]1O
- IC50 [1]: 21.2 µM
- inhibition at 30 µM [2]: 20%
- growth inhibition (GI) [3]: inactive
- growth inhibition (GI) [4]: inactive
- growth inhibition (GI) [5]: inactive
- growth inhibition (GI) [6]: inactive

Structure (SMILES): CC1(C)CC[C@]2(C(=O)O[C@@H]3O[C@H](CO)[C@@H](O)[C@H](O)[C@H]3O)CC[C@]3(C)C(=CC[C@@H]4[C@@]5(C)CC[C@H](O[C@@H]6O[C@H](C(=O)O)[C@@H](O)[C@H](O)[C@H]6O)C(C)(C)[C@@H]5CC[C@]43C)[C@@H]2C1 [CHIKUSETSUSAPONIN IVA]
- IC50 [1]: 2.88 µM
- IC50 [7]: 4.76 µM
- growth inhibition (GI) [3]: inactive
- growth inhibition (GI) [4]: inactive
- growth inhibition (GI) [5]: inactive
- growth inhibition (GI) [6]: inactive

Structure (SMILES): C[C@H]1O[C@H](O[C@H]2[C@H](O)[C@@H](O)[C@@H](O[C@H]3[C@H](O)[C@@H](O)C(O)O[C@@H]3CO)O[C@@H]2CO)[C@H](O)[C@@H](O)[C@@H]1N[C@H]1C=C(CO)[C@@H](O)[C@H](O)[C@H]1O (some centres not stated) [ACARBOSE]
- IC50 [8]: 678 µM

Structure (SMILES): CC1(C)CC[C@]2(C(=O)O[C@@H]3O[C@H](CO)[C@@H](O)[C@H](O)[C@H]3O)CC[C@]3(C)C(=CC[C@@H]4[C@@]5(C)CC[C@H](O[C@@H]6O[C@H](C(=O)O[C@@H]7O[C@H](CO)[C@@H](O)[C@H](O)[C@H]7O)[C@@H](O[C@@H]7O[C@@H](CO)[C@H](O)[C@H]7O)[C@H](O)[C@H]6O)C(C)(C)[C@@H]5CC[C@]43C)[C@@H]2C1
- IC50 [1]: 1.56 µM
- IC50 [7]: 1.87 µM
- growth inhibition (GI) [3]: inactive
- growth inhibition (GI) [4]: inactive
- growth inhibition (GI) [5]: inactive
- growth inhibition (GI) [6]: inactive

Structure (SMILES): CC1(C)CC[C@]2(C(=O)O[C@@H]3O[C@H](CO)[C@@H](O)[C@H](O)[C@H]3O)CC[C@]3(C)C(=CC[C@@H]4[C@@]5(C)CC[C@H](O)C(C)(C)[C@@H]5CC[C@]43C)[C@@H]2C1
- IC50 [7]: 9.64 µM
- inhibition at 30 µM [9]: 43.6%
- growth inhibition (GI) [3]: inactive
- growth inhibition (GI) [4]: inactive
- growth inhibition (GI) [5]: inactive
- growth inhibition (GI) [6]: inactive

Structure (SMILES): CC1(C)CC[C@]2(C(=O)O[C@@H]3O[C@H](CO)[C@@H](O)[C@H](O)[C@H]3O)CC[C@]3(C)C(=CC[C@@H]4[C@@]5(C)CC[C@H](O[C@@H]6O[C@H](C(=O)O)[C@@H](O)[C@H](O)[C@H]6O[C@H]6OC[C@@H](O)[C@H](O)[C@H]6O)C(C)(C)[C@@H]5CC[C@]43C)[C@@H]2C1 [PSEUDOGINSENOSIDE RT1]
- IC50 [1]: 19.4 µM
- IC50 [7]: 44.5 µM
- growth inhibition (GI) [3]: inactive
- growth inhibition (GI) [4]: inactive
- growth inhibition (GI) [5]: inactive
- growth inhibition (GI) [6]: inactive

Structure (SMILES): COC(=O)[C@H]1O[C@@H](O[C@H]2CC[C@]3(C)[C@H]4CC=C5[C@@H]6CC(C)(C)CC[C@]6(C(=O)O[C@@H]6O[C@H](CO)[C@@H](O)[C@H](O)[C@H]6O)CC[C@@]5(C)[C@]4(C)CC[C@H]3C2(C)C)[C@H](O)[C@@H](O)[C@@H]1O
- IC50 [7]: 1.97 µM
- growth inhibition (GI) [3]: inactive
- growth inhibition (GI) [4]: inactive
- growth inhibition (GI) [5]: inactive
- growth inhibition (GI) [6]: inactive
- IC50 [10]: 13.6 µM

Structure (SMILES): CCCCOC(=O)[C@H]1O[C@@H](O[C@H]2CC[C@]3(C)[C@H]4CC=C5[C@@H]6CC(C)(C)CC[C@]6(C(=O)O[C@@H]6O[C@H](CO)[C@@H](O)[C@H](O)[C@H]6O)CC[C@@]5(C)[C@]4(C)CC[C@H]3C2(C)C)[C@H](O)[C@@H](O)[C@@H]1O
- IC50 [1]: 3.73 µM
- IC50 [7]: 7.28 µM
- growth inhibition (GI) [3]: inactive
- growth inhibition (GI) [4]: inactive
- growth inhibition (GI) [5]: inactive
- growth inhibition (GI) [6]: inactive

Structure (SMILES): COC(=O)[C@H]1O[C@@H](O[C@H]2CC[C@]3(C)[C@H]4CC=C5[C@@H]6CC(C)(C)CC[C@]6(C(=O)O[C@@H]6O[C@H](CO)[C@@H](O)[C@H](O)[C@H]6O)CC[C@@]5(C)[C@]4(C)CC[C@H]3C2(C)C)[C@H](O)[C@@H](O)[C@@H]1O[C@@H]1O[C@@H](CO)[C@H](O)[C@H]1O
- IC50 [1]: 19.7 µM
- inhibition at 30 µM [2]: 27.5%
- growth inhibition (GI) [3]: inactive
- growth inhibition (GI) [4]: inactive
- growth inhibition (GI) [5]: inactive
- growth inhibition (GI) [6]: inactive

Structure (SMILES): CCCCOC(=O)[C@H]1O[C@@H](O[C@H]2CC[C@]3(C)[C@H]4CC=C5[C@@H]6CC(C)(C)CC[C@]6(C(=O)O[C@@H]6O[C@H](CO)[C@@H](O)[C@H](O)[C@H]6O)CC[C@@]5(C)[C@]4(C)CC[C@H]3C2(C)C)[C@H](O)[C@@H](O)[C@@H]1O[C@@H]1O[C@@H](CO)[C@H](O)[C@H]1O [TAIBAIENOSIDE I]
- IC50 [1]: 2.24 µM
- IC50 [7]: 1.36 µM
- growth inhibition (GI) [3]: inactive
- growth inhibition (GI) [4]: inactive
- growth inhibition (GI) [5]: inactive
- growth inhibition (GI) [6]: inactive

Structure (SMILES): COC(=O)[C@H]1O[C@@H](O[C@H]2CC[C@]3(C)[C@H]4CC=C5[C@@H]6CC(C)(C)CC[C@]6(C(=O)O[C@@H]6O[C@H](CO)[C@@H](O)[C@H](O)[C@H]6O)CC[C@@]5(C)[C@]4(C)CC[C@H]3C2(C)C)[C@H](O[C@H]2OC[C@@H](O)[C@H](O)[C@H]2O)[C@@H](O)[C@@H]1O [PSEUDOGINSENOSIDE RT1 METHYL ESTER]
- IC50 [1]: 5.26 µM
- IC50 [7]: 7.75 µM
- growth inhibition (GI) [3]: inactive
- growth inhibition (GI) [4]: inactive
- growth inhibition (GI) [5]: inactive
- growth inhibition (GI) [6]: inactive

Structure (SMILES): CC1(C)CC[C@]2(C(=O)O)CC[C@]3(C)C(=CC[C@@H]4[C@@]5(C)CC[C@H](O)C(C)(C)[C@@H]5CC[C@]43C)[C@@H]2C1 [OLEANOLIC_ACID]
- IC50 [1]: 1.37 µM
- IC50 [7]: 0.75 µM
- growth inhibition (GI) [3]: inactive
- growth inhibition (GI) [4]: inactive
- growth inhibition (GI) [5]: inactive
- growth inhibition (GI) [6]: inactive
